# This is a sample that favours compounds with a hit; in the whole collection about 5.9% have one here.
# Pf Dd2 inh = inhibitors of Plasmodium falciparum Dd2 growth. activity change, % at 10 µM. P. falciparum Dd2 growth, SYBR Green, 72 h; stronger effect = lower value. hit rate 2.3% among 94,000; in the data active means activity change below about -80%; inconclusive means no clear call, values can overlap the other calls
# T cruzi growth-1 = T. cruzi proliferation inhibition | T. cruzi beta-gal in NIH3T3, GalScreen luminescence, 90 h | inhibition, % at 8.34 µM | hit rate 5.9% among 77,000;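 active means mean inhibition above about 93%, with at least 55% of replicates each passing it, limit read from the data, passing the limit was not always enough; inconclusive means only one of those two conditions holds; inactive means neither condition holds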
# IDH1 mut inh = IDH1 R132H (human) inhibition; O75874; IDH1 R132H reductase, diaphorase/resazurin fluorescence, 60 min; inhibition, % at 10 µM; hit rate 0.18% among 70,000; in the data active means inhibition above about 34%; inconclusive means no clear call, values can overlap the other calls; inactive means below about 11%;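 further: 0% = DMSO and 100% = no enzyme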
# Target sequence (O75874 whole entry R132H): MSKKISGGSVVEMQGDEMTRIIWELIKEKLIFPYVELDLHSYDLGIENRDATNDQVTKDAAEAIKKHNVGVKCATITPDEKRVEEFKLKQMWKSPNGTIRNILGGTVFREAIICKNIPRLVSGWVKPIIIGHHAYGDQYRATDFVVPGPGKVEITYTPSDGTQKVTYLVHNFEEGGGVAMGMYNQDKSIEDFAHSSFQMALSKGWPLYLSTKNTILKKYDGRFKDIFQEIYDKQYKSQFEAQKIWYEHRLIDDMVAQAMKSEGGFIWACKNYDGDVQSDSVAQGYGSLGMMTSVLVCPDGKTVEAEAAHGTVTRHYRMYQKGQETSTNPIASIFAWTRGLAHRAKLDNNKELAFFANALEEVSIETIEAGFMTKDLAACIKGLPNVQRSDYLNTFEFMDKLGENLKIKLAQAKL
# GASC1 inh = inhibitors of human demethylase GASC-1 KDM4C; inhibition, % at 12.5 µM; GST-KDM4C 2-372, H3K9me3 peptide, LANCE TR-FRET; hit rate 0.15% among 96,000;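 active means mean replicate inhibition above about 25%, with at least 55% of replicates also reaching it, limit read from the data, passing the limit was not always enough; inconclusive means only one of those two conditions met; inactive means neither condition met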
#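 Material: N-terminal GST-fused human GASC-1 (KDM4C) fragment, residues 2-372. Input: 10 nM enzyme. Incubation: enzyme reaction 30 min, then detection 60 min, both room temperature. Doses: one test concentration per compound. Read-out basis: inhibition from TR-FRET ratio decrease. Detection: LANCE TR-FRET, excitation 340 nm, emissions 618 and 671 nm.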
# T cruzi growth-2 = Trypanosoma cruzi proliferation inhibition | shares compounds with T cruzi growth-1 | T. cruzi beta-gal in NIH3T3, GalScreen luminescence, 90 h | inhibition, % at 8.35 µM | hit rate 72% among 5,600;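 active means mean replicate inhibition above about 95% and at least 55% of replicates individually reaching it, limit read from the data; inconclusive means only one of the two criteria is met; inactive means neither criterion is met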
# T cruzi growth-3 = blocks T. cruzi growth in NIH3T3 host cells; shares compounds with T cruzi growth-1; T. cruzi beta-gal in NIH3T3, GalScreen luminescence, 90 h; inhibition, % at 2.09 µM; hit rate 21% among 5,600; AID 651740;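 active means mean inhibition above about 95%, with at least 55% of replicates also reaching it, limit read from the data; inconclusive means meets just one of the two conditions; inactive means meets neither condition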;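 further: plate controls were neutral control median for no effect and positive control median for full effect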
# 3T3 cytotox = NIH/3T3 (mouse) viability loss | shares compounds with T cruzi growth-1 | NIH/3T3 viability, CellTiter-Glo ATP luminescence, 90 h | cytotoxicity (signal decrease), % at 8.35 µM | hit rate 14% among 5,600 | AID 651742;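 active means mean signal decrease across replicates above about 35% based on untreated-well scatter, with enough replicates individually passing, limit read from the data; inconclusive means no rule stated though some were filed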;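 further: 0% = median of neutral control wells and 100% = median of positive control wells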
# NIH3T3 tox 2 = kills mouse NIH/3T3 fibroblasts; shares compounds with T cruzi growth-1; NIH/3T3 viability, CellTiter-Glo ATP luminescence, 90 h; inhibition, % at 24.9 µM; hit rate 56% among 5,600;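 active means mean loss of cell viability signal at or above a set limit, and enough replicates individually reaching it; inconclusive means meets only the mean limit or only the replicate share; inactive means meets neither condition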;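 further: 0% = median of neutral control wells and 100% = median of positive control wells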
# * hit, by the source's call; ? = inconclusive; · = no result given.
SMILES,Pf Dd2 inh,T cruzi growth-1,IDH1 mut inh,GASC1 inh,T cruzi growth-2,T cruzi growth-3,3T3 cytotox,NIH3T3 tox 2
C[C@@H]1CN([C@@H](C)CO)S(=O)(=O)c2ccc(C#CC3CC3)cc2O[C@H]1CN(C)C(=O)c1cccc(F)c1,15,·,-1,-3,·,·,·,·
COc1ccc(CN(C)C[C@H]2OCCCC[C@@H](C)Oc3ccc(NC(=O)Nc4ccc(C(F)(F)F)cc4)cc3C(=O)N([C@H](C)CO)C[C@H]2C)cc1,-67,101,·,·,·,·,·,·
N#C[C@@H]1[C@H](c2ccc(C#Cc3ccc(F)cc3)cc2)[C@@H](CO)N1C(=O)C1CCCC1,-57,88,·,-3,·,·,·,·
CN(C)C(=O)c1cccc(-c2ccc([C@@H]3[C@@H](CO)N4CCCCN(C(=O)C5CCC5)C[C@H]34)cc2)c1,26,84,·,2,·,·,·,·
COc1ccc(-c2ccc3c(c2)[C@@H]2[C@@H](CCN2C(=O)c2cccc(F)c2)[C@@H](CO)N3)cc1,-1,34,·,0,·,·,·,·
C[C@H]1CN([C@@H](C)CO)C(=O)c2cc(NC(=O)Cc3cn(C)c4ccccc34)ccc2O[C@H]1CN(C)Cc1ccc(C(F)(F)F)cc1,-5,?,0,-1,101*,47,-10,34
C[C@H]1CN([C@@H](C)CO)C(=O)c2cc(Br)cnc2O[C@H]1CN(C)Cc1ccccc1,-17,-3,0,1,·,·,·,·
CC(C)CC#Cc1ccc2c(c1)O[C@@H](CN(C)C(=O)C1CCC1)[C@H](C)CN([C@H](C)CO)S2(=O)=O,-49,?,·,-1,102*,80,-20,101*
C[C@H]1CN([C@@H](C)CO)C(=O)c2cccc(NS(C)(=O)=O)c2O[C@H]1CN(C)S(=O)(=O)c1ccc(F)cc1,3,-34,·,0,·,·,·,·
CCc1cc(C)cc(OCCNC(=O)c2ncn[nH]2)c1,·,·,0,·,·,·,·,·
CCCN(C)C[C@@H]1Oc2cc(C#CCC(C)C)ccc2S(=O)(=O)N([C@@H](C)CO)C[C@@H]1C,-26,108*,-1,0,110*,110*,14,104*
Cc1cccc(-c2ccc([C@H]3[C@@H](CO)N4CCCCN(C(=O)c5ccncc5)C[C@H]34)cc2)c1,23,?,·,-2,105*,95,12,24*
C[C@H]1CN([C@@H](C)CO)C(=O)c2cc(C#CCC3CCCC3)cnc2O[C@@H]1CN(C)Cc1ccccn1,-56,104*,0,7,101*,46,6,107*
C[C@H](CO)N1C[C@H](C)[C@@H](CN(C)C(=O)CC2CC2)Oc2cc(C#CCC3CCCC3)ccc2S1(=O)=O,-66,116*,3,-2,?,102*,31,104*
C[C@@H]1CN([C@H](C)CO)S(=O)(=O)c2ccc(C3=CCCC3)cc2O[C@@H]1CN(C)CC1CC1,-31,63,-1,-1,·,·,·,·
C[C@@H]1CCCCO[C@H](CN(C)S(=O)(=O)c2cccs2)[C@H](C)CN([C@H](C)CO)C(=O)c2cc(NC(=O)Nc3ccccc3)ccc2O1,·,108*,1,1,107*,26,12,5
COC(=O)C[C@@H]1CC[C@@H]2[C@H](COC[C@H](O)CN2S(=O)(=O)c2ccccc2C)O1,0,-7,·,-1,·,·,·,·
CC(C)C#Cc1ccc([C@H]2[C@@H](C#N)N(C(=O)C3CCC3)[C@H]2CO)cc1,-61,98*,·,-4,100*,88,0,37*
CC(C)CC(NS(=O)(=O)c1cccc2nsnc12)C(=O)O (stereo not drawn),·,·,0,·,·,·,·,·
COc1ccc(S(=O)(=O)N(C)C[C@H]2Oc3cc(C#CC4CCCCC4)ccc3S(=O)(=O)N([C@H](C)CO)C[C@H]2C)cc1,-66,55,-2,-1,·,·,·,·
C[C@@H]1CCCCO[C@@H](CN(C)Cc2ccccc2)[C@H](C)CN([C@H](C)CO)C(=O)c2cc(NC(=O)Cc3ccccc3)ccc2O1,-66,·,1,0,·,·,·,·
